# TAAR1 antagonist: antagonists of human TAAR1; Q96RJ0; CHO RD-HGA16 TAAR1, Fluo-8 calcium fluorescence, antagonist; inhibition, % at 3 µM; 360,000 tested, 1.5% active;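 active = inhibition above a per-plate cutoff, the mean inhibition of test compounds on that plate plus 3 SD, cut at about 49% in these data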;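 note: 0% = DMSO plus EC80 beta-PEA response and 100% = DMSO alone without agonist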
#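 test system = CHO RD-HGA16 cells bearing hTAAR1 | replication = singlicate | controls = DMSO-only wells and EC80 β-PEA-stimulated wells | reagent = EC80 β-phenethylamine stimulus | read-out basis = percent inhibition of PEA-evoked calcium signal, max/basal emission ratio | schedule = seeding 17-24 h prior, 75-min 37 °C, 30-min RT dye loading | signal = kinetic Fluo-8 calcium fluorescence measurement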
# TAAR1 agonist: agonists of human TAAR1; CHO RD-HGA16 TAAR1, Fluo-8 calcium fluorescence; vehicle wells 0%, saturating PEA agonist 100%; AID 624467; activation, % at 3 µM; 360,000 tested, 0.99% active;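 active = activation above the mean activation of all test compounds in the run plus 3 SD, cut at about 38% in these data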
#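 Test system: RD-HGA16 (CHO) cells co-expressing Gα16 and hTAAR1 | Doses: Single dose, 3 µM | Schedule: 17-24 h seeding, 75 min 37 °C dye, 30 min RT | Evaluation: % activation from peak over basal fluorescence ratio, DMSO-to-PEA scaled | Technique: Kinetic Fluo-8 calcium fluorescence | Benchmarks: Low control DMSO, high control PEA (EC100)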
# CHRM1 PAM: positive allosteric modulators of human M1 muscarinic receptor; P11229; CHO-K1 hM1, Fluo-8 calcium fluorescence, ACh EC20; 0% = ACh EC20, 100% = maximal ACh; activation, % at 3 µM; 360,000 tested, 0.088% active; AID 588819; in the data active = activation above about 19%, passing the limit was not always enough
# Target sequence (P11229 whole entry, looked up): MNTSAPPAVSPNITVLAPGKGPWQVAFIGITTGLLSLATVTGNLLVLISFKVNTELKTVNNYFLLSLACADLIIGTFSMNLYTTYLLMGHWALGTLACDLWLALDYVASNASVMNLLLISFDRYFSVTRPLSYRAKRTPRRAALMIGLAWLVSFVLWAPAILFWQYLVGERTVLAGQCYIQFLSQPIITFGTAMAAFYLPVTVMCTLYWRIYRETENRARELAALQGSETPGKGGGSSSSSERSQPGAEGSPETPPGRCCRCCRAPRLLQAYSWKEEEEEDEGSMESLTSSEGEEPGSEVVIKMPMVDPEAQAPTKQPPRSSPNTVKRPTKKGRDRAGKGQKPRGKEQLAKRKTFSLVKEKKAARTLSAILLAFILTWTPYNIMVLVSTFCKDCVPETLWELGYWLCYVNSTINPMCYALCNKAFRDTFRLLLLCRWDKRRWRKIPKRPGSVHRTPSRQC
# CHRM1 antagonist: blocks human M1 muscarinic receptor; CHO-K1 hM1, Fluo-8 calcium fluorescence, ACh EC80 antagonist; P11229; inhibition, % at 3 µM; 360,000 tested, 1.3% active;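 active = percent inhibition above its own plate's cutoff, namely the mean of that plate's compound wells plus 3 SD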;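 note: peak over basal fluorescence ratio during 140 s after agonist addition; 0% = ACh EC80 plus DMSO and 100% = DMSO alone without agonist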
# CHRM1 agonist: human M1 muscarinic receptor agonism; CHO-K1 hM1, Fluo-8 calcium fluorescence, agonist mode; 0% DMSO, 100% acetylcholine EC100; activation, % at 3 µM; 360,000 tested, 0.33% active;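 active = activation above the run's mean compound activation plus 3 SD, cut at about 16% in these data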;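 note: peak over basal fluorescence ratio within a 140 s kinetic read after compound addition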
# * = called active by the depositor; / = no result given. This is a sample that favours compounds with a hit; in the whole collection about 3.4% have one here.
SMILES,TAAR1 antagonist,TAAR1 agonist,CHRM1 PAM,CHRM1 antagonist,CHRM1 agonist
COc1cccc(Nc2nc(C(N)CC(C)C)cs2)n1 (stereo unspecified),-12.6,42.4*,13.4,-11.9,3.8
CCCC(C)C(=O)NC1CCCCN(C)C1=O (stereo unspecified),-0.7,0.5,/,/,/
CN(C)C(=O)c1ccc(Nc2nc(-c3cccs3)nc3ccccc23)cc1,50.9*,8.6,-14.8,25.8*,-2.1
O=C1NC(Cc2ccccc2)c2nc3ccc(F)cc3c(=O)n2-c2cc(Cl)ccc21 (stereo unspecified),34.5,16.8,/,/,/
COc1ccc(S(=O)(=O)N2CCCCC2)cc1NC(=O)CN(C)C1CCCCC1,-10.1,-1.2,7.6,-16.4,-7.0
COc1cc2cc(C(=O)NCCc3c[nH]c4ccccc34)c(N)nc2cc1OC,70.3*,52.2*,/,/,/
CC(C)CNc1ncnc2c1ncn2[C@H]1CN(Cc2cccc3ccccc23)C[C@@H](CO)O1,6.6,5.1,2.6,-10.4,-0.4
Cc1c2cnn(CC(=O)NCCN3CCOCC3)c(=O)c2c(C)n1Cc1ccccc1,-20.5,0.8,-14.0,32.5*,-4.1
CSc1ccccc1OCc1cc(C(=O)N2CCC(c3ccncc3)CC2)no1,16.4,0.9,-16.4,41.1*,-2.0
COc1ccc(C2CC(=O)C(c3cccc(OC)c3)=CN2Cc2ccccc2)cc1 (stereo unspecified),8.2,-0.9,/,/,/
O=C(NCCN1CCC(n2c(=O)[nH]c3ccccc32)CC1)c1ccccc1Cl,12.0,4.8,/,/,/
O=C(NCC(F)(F)F)C1C(=O)Nc2ccccc2C(=O)N1C1CCCC1 (stereo unspecified),-7.2,4.1,/,/,/
CC(=O)NCCC(=O)N1CCCC(N(C)CCc2ccccc2)C1 (stereo unspecified),-3.7,4.2,-20.5,44.8*,-9.2
O=C(CCNS(=O)(=O)c1cccc2nsnc12)N1CCN(c2ccccn2)CC1,/,/,-21.7,89.4*,-4.9
CC(C(=O)Nc1ccc(S(=O)(=O)N2CCCC2)cc1)N1CCc2ccccc2C1 (stereo unspecified),-16.1,1.3,-27.6,100.8*,-7.4
COC(=O)c1cc2c(c3c4cc(C)ccc4n(S(=O)(=O)c4ccc(OC)cc4)c13)C(=O)N(C)C2,-12.8,-0.9,/,/,/
C[C@H](c1ccccc1)N1C[C@@H](COCc2ccccc2)Oc2cc(N3CC[C@@H](N(C)C)C3)ccc2S1(=O)=O,-0.2,12.7,/,/,/
CS(=O)(=O)N1CCCC(C(=O)Nc2cccc(F)c2)C1 (stereo unspecified),2.9,-0.3,32.0*,-35.0,2.2
O=[N+]([O-])c1nn(-c2ccccc2)n(O)c1=NC1CCN(Cc2ccccc2)CC1,3.3,2.1,-7.0,21.9,-8.1
CC(=O)NS(=O)(=O)c1ccc(NC(=O)c2cccc(S(=O)(=O)N3CCc4ccccc43)c2)cc1,-13.5,0.1,3.3,-2.8,-5.3
CN1OC[C@@H]2CN(C(=O)c3ccc(C#N)cc3)[C@H](c3cccc(Br)c3)C[C@@H]21,-19.3,1.2,/,/,/
CCCCC1OC(CCc2ccccc2)CC2=C1C(=O)OC(C)(C)O2 (stereo unspecified),-1.4,2.9,/,/,/
CC(C)(C)c1ccc(C#C[C@@H]2C=C[C@@H](O)[C@@H](CO)O2)cc1,-26.5,13.1,/,/,/
Cc1ccc(S(=O)(=O)N(CC(=O)NCCSc2ccccn2)c2ccc(C)c(C)c2)cc1,6.8,5.0,1.1,4.8,-7.6
Cc1cc(C)cc(NC(=O)Nc2cccnc2)c1,-4.7,18.1,4.6,-10.9,0.9
SMILES,TAAR1 antagonist,TAAR1 agonist,CHRM1 PAM,CHRM1 antagonist,CHRM1 agonist
COC(=O)c1cc(OC)c(OC)cc1NC(=O)c1cc(-c2ccccc2)nc2ccccc12,19.1,2.0,-2.8,6.6,-3.4
COCCNC(=O)CCC1CCN(Cc2ccc(-c3ccccc3)cc2)CC1,2.9,-0.9,-28.0,99.1*,-9.5
Cc1ccc(NC(=O)CN(C)CC(=O)Nc2cccc(F)c2)cc1S(=O)(=O)N1CCCCCC1,50.2*,7.8,-3.4,14.4,-5.0
CCCCC(=O)N1CCCC(C(=O)OCC)C1 (stereo unspecified),14.0,7.6,-6.9,0.6,26.0*
Cc1cccc(C(=O)NN2S(=O)(=O)c3ccccc3S2(=O)=O)c1,-4.2,0.0,5.4,32.9*,-2.5
CCOC(=O)[C@]12CCCC=C1N(Cc1ccc3c(c1)OCO3)C(=O)[C@H](CC(=O)NCC13CC4CC(CC(C4)C1)C3)C2,-7.4,0.5,/,/,/
Cc1cc(Br)ccc1NC(=O)CN(C)C(=O)Cn1c(=O)cnc2ccccc21,-7.0,0.8,-17.2,29.2*,-5.7
CC(C)(C)C(=O)Nc1ccccc1C(=O)Nc1cc(Cl)ccc1Cl,26.5,54.0*,0.5,-1.1,-3.6
Cc1ccc(NC(=S)NC2CCSc3ccccc32)cc1C (stereo unspecified),15.1,0.7,-22.1,79.1*,-4.6
CCN=C(NCC)SC1CC(=O)N(c2ccccc2)C1=O (stereo unspecified),50.7*,25.9,-17.1,25.1*,3.5
O=C(Nc1cccc(S(=O)(=O)NC2=NCCCCC2)c1)c1cc(-c2ccccc2Cl)nc2ccccc12,39.9,11.2,-9.7,18.1,-6.5
COc1ccccc1NS(=O)(=O)c1cccc(C(=O)NCC(c2ccccc2OC)N2CCCC2)c1 (stereo unspecified),-9.8,0.4,-20.0,41.6*,-7.1
COc1ccc(OC)c(S(=O)(=O)N2CCC(C(=O)Nc3ccc(C)c(C)c3)CC2)c1,61.0*,30.7,-11.6,36.4*,4.5
CC(O)CC(=O)OC[C@]12CC[C@H]3[C@@](C)(CC[C@H]4C(C)(C)CCC[C@]34C)[C@@H]1CC(C1=CC(=O)OC1O)O2 (stereo partly specified),26.9,4.0,3.3,2.0,-0.3
COc1ccc(-c2c(-c3ccsc3)oc(=O)c3cc(OC)c(OC)cc23)cn1,15.1,17.6,-7.0,16.8,-3.0
O=C(Nc1nc2c(s1)CN(Cc1ccccc1)CC2)c1cccc(S(=O)(=O)N2CCc3ccccc32)c1,20.9,37.7*,3.8,4.4,0.8
O=C(NC1CCCC1)C(C1CC1)n1c(-c2ccnc3ccccc23)nc2ccccc21 (stereo unspecified),-1.0,7.1,/,/,/
O=C(N/N=C/c1cccc(Oc2ccccc2)c1)c1cccc(O)c1,36.9,4.4,-4.3,7.5,-1.0
O=C(N[C@H](Cc1ccccc1)C(=O)NCc1ccco1)[C@H]1O[C@@H](n2ccc(=O)[nH]c2=O)[C@H](O)[C@@H]1O,-9.4,0.8,/,/,/
C=CCN1C(=O)/C(=C/c2ccc(O)c(OC)c2)S/C1=N/c1nccs1,60.0*,31.7,-7.5,23.3,10.3
O=C(Cn1nc(C(=O)O)c2ccccc2c1=O)Nc1cccc(S(=O)(=O)N2CCOCC2)c1,-23.1,1.8,8.8,-1.9,-4.7
CCC(C)CN1C(=O)CN(S(C)(=O)=O)CC1(C)C(=O)Nc1c(C)cccc1C (stereo unspecified),6.4,-0.5,/,/,/
O=C(Cc1ccccc1)Nc1ccc(-c2nnc(-c3ccco3)o2)cc1,9.9,9.8,2.7,0.3,-0.3
O=C(CS(=O)(=O)c1ccccc1)Nc1nc(-c2ccc(F)cc2)cs1,27.0,13.5,-5.6,10.6,-1.7
COc1ccc(CC(=O)NC(=S)Nc2ccc(S(=O)(=O)NC(C)(C)C)cc2)cc1,31.0,53.4*,8.5,-14.7,23.6*
C=CCN(c1ccccc1)S(=O)(=O)c1cccc(C(=O)NCC(c2ccccc2OC)N2CCCC2)c1 (stereo unspecified),-37.3,0.5,-24.2,50.4*,-8.3
